Assay results: ChEMBL document CHEMBL4680290, “Design, synthesis and biological evaluation of novel chalcone-like compounds as potent and reversible pancreatic lipase inhibitors” (Bioorg Med Chem, 2021)

Target: T1, Pancreatic triacylglycerol lipase (Sus scrofa, UniProt P00591)
T1 sequence (P00591 whole entry): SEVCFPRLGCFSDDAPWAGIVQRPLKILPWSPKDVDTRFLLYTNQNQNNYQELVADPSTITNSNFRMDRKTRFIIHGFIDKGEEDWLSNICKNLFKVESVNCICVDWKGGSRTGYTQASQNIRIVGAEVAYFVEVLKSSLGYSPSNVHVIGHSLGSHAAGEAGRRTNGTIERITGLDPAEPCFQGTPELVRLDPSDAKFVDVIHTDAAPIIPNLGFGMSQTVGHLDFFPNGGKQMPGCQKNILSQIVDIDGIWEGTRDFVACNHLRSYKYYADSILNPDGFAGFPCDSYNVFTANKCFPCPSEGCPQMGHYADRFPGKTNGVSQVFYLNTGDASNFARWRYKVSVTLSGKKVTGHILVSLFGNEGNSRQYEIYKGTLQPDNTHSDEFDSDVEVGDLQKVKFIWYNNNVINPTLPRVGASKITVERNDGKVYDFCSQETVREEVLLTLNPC
Assay: Inhibition of porcine pancreatic lipase preincubated for 10 mins followed by 4-MUO addition and measured at 60 sec interval for 40 mins by multi plate micro plate reader
Outline: (§1)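 Porcine pancreatic lipase (type II) at 0.01 mg/mL final in 0.1 M citrate phosphate buffer pH 7.4 with inhibitor at various concentrations, vortexed, preincubated 10 min at 37 °C. Reaction started with 4-MUO, and fluorescence of released 4-MU read on a microplate reader. IC50 obtained by nonlinear regression; mean ± SD of triplicates.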

SMILES | IC50
O=C1/C(=C/c2ccc(O)cc2)Cc2ccccc21 | 14.9 µM
C=CCCCCN(CCCCC=C)c1ccc2c(c1)C(=O)/C(=C/c1ccc(O)c(OC)c1)C2 | 2.09 µM
COc1cc(OC)c(/C=C2\Cc3ccc(O)cc3C2=O)c(OC)c1 | 20.7 µM
O=C1/C(=C/c2ccc(Br)cc2)Cc2ccc(O)cc21 | 75.6 µM
COc1ccc(/C=C2\Cc3ccc(O)cc3C2=O)c(OC)c1 | 24.8 µM
COc1cc(/C=C2\Cc3ccc(O)cc3C2=O)ccc1O | 10.4 µM
O=C(/C=C/c1ccccc1)c1ccccc1 [CHALCONE] | 84.4 µM
O=C1/C(=C/c2cccc(Br)c2)Cc2ccc(O)cc21 | 14.8 µM
COc1cc(OC)c(OC)cc1/C=C1\Cc2ccc(O)cc2C1=O | 35 µM
C=CCCCCNc1ccc2c(c1)C(=O)/C(=C/c1ccc(O)c(OC)c1)C2 | 25.1 µM
C=CCCCCCCCCNc1ccc2c(c1)C(=O)/C(=C/c1ccc(O)c(OC)c1)C2 | 84.1 µM
COc1cc(/C=C2\Cc3ccc(OC(C)C)cc3C2=O)ccc1O | 8.61 µM
O=C1/C(=C/c2ccc(F)cc2)Cc2ccc(O)cc21 | 32.7 µM
COc1cc(/C=C2\Cc3ccc(N)cc3C2=O)ccc1O | 12.4 µM
COc1cc(/C=C2\Cc3ccc(NCCCCCCCCCCCCO)cc3C2=O)ccc1O | 0.68 µM
COc1cc(/C=C2\Cc3ccc(N(CCC(C)CCCC(C)C)CCC(C)CCCC(C)C)cc3C2=O)ccc1O (stereo unspecified) | 0.83 µM

SMILES | IC50
COc1cc(/C=C2\Cc3ccc(N4CCCCC4)cc3C2=O)ccc1O | 3.32 µM
O=C1/C(=C/c2ccccc2Cl)Cc2ccc(O)cc21 | > 100 µM
O=C1/C(=C/c2ccc(O)cc2)Cc2ccc(O)cc21 | > 100 µM
COc1cc(/C=C2\Cc3ccc(N(CCCCCCCCCCCCO)CCCCCCCCCCCCO)cc3C2=O)ccc1O | 0.33 µM
C=CCCCCCCCCN(CCCCCCCCC=C)c1ccc2c(c1)C(=O)/C(=C/c1ccc(O)c(OC)c1)C2 | 0.58 µM
COc1cc(/C=C2\Cc3ccc(O)cc3C2=O)cc(OC)c1OC | 14.8 µM
COc1ccc2c(c1)C(=O)/C(=C/c1ccc(O)c(OC)c1)C2 | 37.1 µM
O=C1/C(=C/c2ccc(Cl)c(Cl)c2)Cc2ccc(O)cc21 | 75.4 µM
COc1cc(/C=C2\Cc3ccc(N4CCCC4)cc3C2=O)ccc1O | 3.5 µM
COc1cc(/C=C2\Cc3ccc(NCCC(C)CCCC(C)C)cc3C2=O)ccc1O (stereo unspecified) | 2.52 µM
O=C1/C(=C/c2ccccc2F)Cc2ccc(O)cc21 | > 100 µM
COc1cc(/C=C2\Cc3ccccc3C2=O)ccc1O | 6.94 µM
CCN(CC)c1ccc2c(c1)C(=O)/C(=C/c1ccc(O)c(OC)c1)C2 | 1.69 µM
CCCOc1ccc2c(c1)C(=O)/C(=C/c1ccc(O)c(OC)c1)C2 | 2.54 µM
O=C1/C(=C/c2ccccc2Br)Cc2ccc(O)cc21 | 28.9 µM

Target: T1, Pancreatic triacylglycerol lipase
Assay: Mixed type inhibition of porcine pancreatic lipase using 4MUO as substrate by Lineweaver-Burk plot analysis
Outline: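 Kinetics of porcine pancreatic lipase with varied 4-MUO concentrations and increasing inhibitor doses, otherwise as in the standard assay (0.01 mg/mL enzyme, citrate phosphate pH 7.4, 37 °C, 4-MU fluorescence read-out). Inhibition mode and Ki taken from inhibition kinetic plots and Lineweaver-Burk plots, with a secondary plot of slopes. Nonlinear regression; mean ± SD of triplicates.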

SMILES | Ki
COc1cc(/C=C2\Cc3ccc(N(CCCCCCCCCCCCO)CCCCCCCCCCCCO)cc3C2=O)ccc1O | 0.12 µM

Tested on: not listed separately
Assay: Metabolic stability in human liver microsomes assessed as half life in Phase I metabolic system at 10 uM measured by LC-UV method
Type: ADME, Microsome
Outline: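 Phase I incubation with human liver preparations, compound or testosterone control at 10 μM final. Remaining compound quantified by LC-UV (ODS column, 40 °C, acetonitrile/0.2% formic acid water gradient, 0.4 mL/min, detection 370 nm) to give in vitro half-life.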

SMILES | half-life at 10 µM
COc1cc(/C=C2\Cc3ccc(N(CCCCCCCCCCCCO)CCCCCCCCCCCCO)cc3C2=O)ccc1O | 3.68 h

Target: not listed separately
Assay: Inhibition of porcine pancreatic lipase type 2
Set-up: species or system Sus scrofa
Outline: as §1

SMILES | IC50
O=C1/C(=C/c2ccccc2)Cc2ccccc21 | 22.5 µM
CC(C)=CCc1c(O)ccc(C(=O)/C=C/c2ccc(O)cc2)c1O [ISOBAVACHALCONE] | 3.3 µM
CC(C)=CCc1c(O)ccc(C(=O)/C=C/c2ccc(O)cc2O)c1O [MORACHALCONE A] | 6.2 µM
CC(C)=CCc1cc(C(=O)/C=C/c2ccc(O)cc2)c(O)cc1O [BROUSSOCHALCONE B] | 5.7 µM

Tested on: not listed separately
Assay: Metabolic stability in artificial gastrointestinal fluids assessed as half life at 100 uM by LC-UV method
Outline: (§2)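 Artificial gastric or intestinal fluid (800 μL) prewarmed 3 min at 37 °C, then compound added to 100 μM final. Aliquots taken at 0, 0.5, 1, 2 and 4 h and quenched with equal volume of ice-cold acetonitrile. Half-life derived from remaining compound.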

SMILES | T1/2
COc1cc(/C=C2\Cc3ccc(N(CCCCCCCCCCCCO)CCCCCCCCCCCCO)cc3C2=O)ccc1O | 3.89 h

Tested on: not listed separately
Assay: Metabolic stability in artificial intestinal fluids assessed as half life at 100 uM by LC-UV method
Outline: as §2

SMILES | T1/2
COc1cc(/C=C2\Cc3ccc(N(CCCCCCCCCCCCO)CCCCCCCCCCCCO)cc3C2=O)ccc1O | > 4 h

Tested on: not listed separately
Assay: Metabolic stability in human liver microsomes assessed as half life in Phase II metabolic system at 10 uM measured by LC-UV method
Type: ADME, Microsome
Outline: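 Phase II system of human liver preparations, compound at 10 μM final. Remaining compound measured by UFLC-UV on an ODS column (2.1 × 150 mm, 2.2 μm) at 40 °C and 0.4 mL/min, with an acetonitrile / water (0.2% formic acid) gradient, detection at 370 nm. Half-life reported.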

SMILES | half-life at 10 µM
COc1cc(/C=C2\Cc3ccc(N(CCCCCCCCCCCCO)CCCCCCCCCCCCO)cc3C2=O)ccc1O | 1.95 h
O=c1ccc2ccc(O)cc2o1 [UMBELLIFERONE] | 0.258 h
